A short description of data set [1]: Cytostatic activity. Type of data set: cell-based. The conditions noted are these: human, HEL cells, non-infected.
Data set [2] is described as follows: Cytostatic activity. The class given is cell-based. The following applies: human, PHKs, non-infected.
The next data set concerns PHKs. In words: Cytotoxicity by cell morphology. Type of data set: cell-based, human. The conditions noted are these: non-infected. In a few lines:
(§1)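 Run in non-infected cultures in parallel with the antiviral assay. Cells exposed to test compound and examined microscopically at day 3. MCC is the lowest concentration giving a detectable change in cell morphology.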

The subject of a further data set is HEL cells. In words: Cytotoxicity by cell morphology. The class given is cell-based, human. The following applies: HEL, non-infected, cell morphology. In a few lines: as §1
The subject of another data set is HSV-1. In words: HSV-1-infected athymic nude mice. The conditions noted are these: 1% gel, topical. The class given is in vivo. The procedure, abridged: (§2)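 Female NMRI athymic nude or hairless mice (~20 g, ~4 weeks; groups of five) scarified over ~1 cm² lumbosacral area with HSV-1 KOS (5×10^3 PFU) or HSV-2 G (5×10^2). Test compound 1% in 100% DMSO or CAPRISA 004-type gel, topical twice daily for 5 days from 1-2 h post-infection; same vehicle without drug as placebo. Lesions and mortality recorded over one month; Kaplan-Meier survival, log-rank test.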

Data set [3] deals with HSV-2. In words: HSV-2-infected athymic nude mice. The following applies: 1% gel, topical. The class given is in vivo. In a few lines:
as §2

Data set [4] relates to HSV-2. As to the kind of experiment: HSV-2 cytopathicity in primary monocyte/macrophage cultures. The following applies: for Cytopathicity (CPE) (%): day 6, M/M. The class given is cell-based.
The test system of data set [5] is HSV-2. Type of data set: cell-based. The following applies: M/M.
Data set [6] has as its system HSV-2. The class given is cell-based. The conditions noted are these: day 6, M/M.
A further data set concerns HIV-1. The conditions noted are these: lymphoid and cervico-vaginal tissues; ref Lisco et al., 2008; cited from earlier work.
Another data set concerns the target HSV-1 DNA polymerase (Human herpesvirus 1, UniProt P04293). As to the kind of experiment: HSV-1 DNA polymerase assay. The class given is biochemical. The procedure, abridged: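 Recombinant HSV-1 DNA polymerase; 40 µl reactions with a Tris.HCl pH 7.5/DTT/MgCl₂ premix, BSA and activated calf thymus DNA. One radiolabelled dNTP was the competing substrate: [³H]dATP (3.2 µM), [³H]dGTP (2.8 µM), [³H]dTTP (1 µM) or [³H]dCTP (2.5 µM); unlabelled others present. Tenofovir-diphosphate added from 200, 20, 2, 0.2 µM solutions. 60 min at 37°C; stopped with ice-cold TCA/pyrophosphate; acid-insoluble DNA collected on glass-fibre filters.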

For another data set, the target named is HIV-1 RT (Human immunodeficiency virus type 1 group M subtype B, UniProt P03366). As to the kind of experiment: HIV-1 reverse transcriptase assay. The class given is biochemical. The conditions noted are these: competing dATP (3.2 μM); activated calf thymus DNA. The procedure, abridged: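 Reaction mix: Tris-HCl pH 7.5, DTT, MgCl2, BSA, activated calf thymus DNA, unlabelled dCTP, dTTP and dGTP, and [3H]dATP (3.2 µM) with diphosphate test compound at various concentrations. Started with recombinant HIV-1 RT and run 30 min at 37 °C. Stopped with ice-cold 5% TCA/pyrophosphate; acid-insoluble DNA caught on glass-fibre filters and counted by liquid scintillation.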

For the next data set, the system named is HSV-2G, HSV-2MS. In words: Human tonsillar tissue ex vivo infected with HSV-2. Type of data set: cell-based. The conditions noted are these: data not shown.
Data set [7] relates to HSV-2. The following applies: daily oral, co-formulation with FTC; ref Lama et al., 18th CROI 2011, # 1002; cited from earlier work.

Converted amounts (≈) assume the structure as drawn. Structures can show the parent of a compound that is named as a salt. Where two headings read alike, the source gives them in different places.

By CC50 is commonly meant the concentration that lowers cell viability or growth by half. The low end stands for greater toxicity to the cells, the high end for lower toxicity to the cells.

Chain of HSV-1 DNA polymerase (P04293 whole entry): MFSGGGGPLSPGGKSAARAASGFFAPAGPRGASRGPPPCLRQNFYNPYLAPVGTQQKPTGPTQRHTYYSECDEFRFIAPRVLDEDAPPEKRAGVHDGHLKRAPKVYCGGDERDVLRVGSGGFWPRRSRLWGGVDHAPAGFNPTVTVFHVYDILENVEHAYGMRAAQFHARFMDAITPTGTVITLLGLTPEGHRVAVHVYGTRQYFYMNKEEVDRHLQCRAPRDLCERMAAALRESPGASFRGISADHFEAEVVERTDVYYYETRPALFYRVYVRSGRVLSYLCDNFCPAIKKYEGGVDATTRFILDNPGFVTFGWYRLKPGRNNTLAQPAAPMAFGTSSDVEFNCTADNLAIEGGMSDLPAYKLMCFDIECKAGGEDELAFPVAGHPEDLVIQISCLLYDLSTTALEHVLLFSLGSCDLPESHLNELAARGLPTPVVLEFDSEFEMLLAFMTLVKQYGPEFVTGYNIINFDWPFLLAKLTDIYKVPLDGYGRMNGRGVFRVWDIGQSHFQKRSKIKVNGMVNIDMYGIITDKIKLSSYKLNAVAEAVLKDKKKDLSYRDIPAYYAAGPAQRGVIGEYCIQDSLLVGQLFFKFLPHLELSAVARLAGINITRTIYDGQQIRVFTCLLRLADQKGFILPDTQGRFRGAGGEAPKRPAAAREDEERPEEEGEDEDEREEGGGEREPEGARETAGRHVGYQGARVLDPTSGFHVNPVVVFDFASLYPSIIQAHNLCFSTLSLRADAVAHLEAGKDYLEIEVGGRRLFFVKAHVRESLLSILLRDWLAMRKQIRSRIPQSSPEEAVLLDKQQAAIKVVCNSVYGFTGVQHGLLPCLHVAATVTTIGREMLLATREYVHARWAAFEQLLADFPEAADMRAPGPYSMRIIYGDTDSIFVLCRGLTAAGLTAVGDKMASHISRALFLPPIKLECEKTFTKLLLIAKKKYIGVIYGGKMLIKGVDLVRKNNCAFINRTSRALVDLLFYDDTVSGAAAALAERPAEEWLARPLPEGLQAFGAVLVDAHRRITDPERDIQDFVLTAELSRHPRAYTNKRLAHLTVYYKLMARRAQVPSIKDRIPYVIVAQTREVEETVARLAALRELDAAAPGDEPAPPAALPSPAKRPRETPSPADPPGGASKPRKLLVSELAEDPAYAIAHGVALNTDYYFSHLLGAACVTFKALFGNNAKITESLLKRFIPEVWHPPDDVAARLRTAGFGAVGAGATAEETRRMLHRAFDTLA

With `Nc1ccn(C[C@@H](CO)OCP(=O)(O)O)c(=O)n1` [Cidofovir, (S)-1-(3-hydroxy-2-phosphonylmethoxypropyl)cytosine], the CC50 at 3 days in “Cytostatic activity [1]” is 82 ± 57 µg/mL (≈ 294 µM); in the data set “Cytostatic activity [2]” it was 34 ± 20 µg/mL (≈ 122 µM). The “Cell toxicity MCC (minimum cytotoxic concentration)” value (“Cell toxicity MCC” below) with PHKs was greater than 50 µg/mL; in the data set on HEL cells it was greater than 100 µg/mL.
`Nc1ncnc2c1ncn2CCOCP(=O)(O)O` [Adefovir, 9-[2-(phosphonylmethoxyethyl)adenine]]: the 50% cytotoxic concentration (CC50) at 3 days in the data set “Cytostatic activity [1]” is 100 ± 57 µg/mL (≈ 366 µM); in “Cytostatic activity [2]” it was 17 ± 6 µg/mL (≈ 62.2 µM). The “performance in 1% gel-treated mice, HSV-1 vs HSV-2” value in the data set with HSV-1 is “performed markedly better against HSV-1 than HSV-2”. Besides, the “performance in 1% gel-treated mice compared with tenofovir” value with HSV-2 [3] is listed as “virtually not superior to tenofovir against HSV-2”. For the same compound, the “Cytopathicity (CPE) (%)” value in the data set on HSV-2 [4] (0.2 μg/ml) is 5%; in the data set with HSV-2 [4] (1 μg/ml), “None”; in the data set with HSV-2 [4] (5 μg/ml), “None”; in the data set with HSV-2 [4] (20 μg/ml) it was “None”; with HSV-2 [4] (100 μg/ml), “None”; in the data set with HSV-2 [4] (500 μg/ml), “None”. Besides, the “CPE suppression in M/M” value with HSV-2 [4] (5 μg/ml) was “full CPE suppression”. The “Virus production (TCID50/ml)” value is on record as 1×10^5 TCID50/ml in the data set on HSV-2 [5] (0.04 μg/ml, day 6); 6×10^4 TCID50/ml with HSV-2 [5] (0.2 μg/ml, day 6); 8×10^2 TCID50/ml with HSV-2 [5] (1 μg/ml, day 6); “No virus” in the data set with HSV-2 [5] (5 μg/ml, day 6); “No virus” in the data set with HSV-2 [5] (20 μg/ml, day 6); “No virus” in the data set on HSV-2 [5] (100 μg/ml, day 6). Further, the “Virus production (TCID50/ml)” value in the data set on HSV-2 [5] (500 μg/ml, day 6 post infection) is “No virus”. The “Virus production (PFU/ml)” value in the data set with HSV-2 [6] (0.2 μg/ml) was 9.9×10^3 PFU/ml; in the data set with HSV-2 [6] (1 μg/ml), 2.5×10^2 PFU/ml; in the data set on HSV-2 [6] (5 μg/ml), “No virus”; in the data set on HSV-2 [6] (20 μg/ml) it was “No virus”; in the data set with HSV-2 [6] (100 μg/ml) it was “No virus”; with HSV-2 [6] (500 μg/ml), “No virus”. Also, the entries for the “Cell toxicity MCC” value with PHKs and in the data set on HEL cells were greater than 50 µg/mL and greater than 100 µg/mL, respectively.
`Nc1nc2c(ncn2COCCO)c(=O)[nH]1` [Acyclovir, 9-(2-hydroxyethoxy-methyl)guanine]: the results for the CC50 at 3 days in “Cytostatic activity [1]” and in the data set “Cytostatic activity [2]” were 166 ± 17 µg/mL (≈ 737 µM) and 132 µg/mL (≈ 586 µM), respectively. Also, the “inhibition of HIV-1 in herpesvirus-coinfected tissues” value in the data set on HIV-1 is reported as “efficiently inhibits HIV-1”. Further, the results for the “Cell toxicity MCC” value in the data set on PHKs and in the data set with HEL cells were greater than 50 µg/mL and greater than 100 µg/mL, respectively.
Consider `CC(Cn1cnc2c(N)ncnc21)OCP(=O)(O)OP(=O)(O)OP(=O)(O)O` (stereo in doubt) [Tenofovir-diphosphate, Tenofovir diphosphate], for which the “IC50 herpesvirus DNA polymerase” value was 0.38 ± 0.03 µg/mL at HSV-1 DNA polymerase (competing dATP (3.2 μM)), 25 ± 1.8 µg/mL at HSV-1 DNA polymerase (competing dCTP (2.5 μM)), 7.1 ± 5 µg/mL on HSV-1 DNA polymerase (competing dGTP (2.8 μM)) and 8.5 ± 3.8 µg/mL on HSV-1 DNA polymerase (competing dTTP (1 μM)). Moreover, at HIV-1 RT, the “IC50 HIV-1 RT” value amounted to 1.3 µg/mL.
In the case of `Nc1ccn([C@@H]2CS[C@H](CO)O2)c(=O)n1` [lamivudine], in the data set on HSV-2G, HSV-2MS, the “effect on HSV-2G replication” value is given as “no effect”.
`CC(C)OC(=O)OCOP(=O)(CO[C@H](C)Cn1cnc2c(N)ncnc21)OCOC(=O)OC(C)C` [tenofovir DF, tenofovir disoproxil fumarate]: in the data set on HSV-2 [7], the “effect on HSV-2 acquisition” value is reported as “did not reduce HSV-2 acquisition”.

Values taken from article PMC3201796 (Cell host & microbe, 2011).
